FXIIa inh: human FXIIa protease inhibitors, primary screen, biochemical, 1536-well | inhibition, % at 5 µM | hit rate 0.3% among 220,000 | Coagulation factor XII (Homo sapiens), P00748 | purified FXIIa, Boc-QGR-AMC fluorogenic substrate, 2 h; in the data active means inhibition above about 40%
Target sequence (P00748 20-372 limits assumed): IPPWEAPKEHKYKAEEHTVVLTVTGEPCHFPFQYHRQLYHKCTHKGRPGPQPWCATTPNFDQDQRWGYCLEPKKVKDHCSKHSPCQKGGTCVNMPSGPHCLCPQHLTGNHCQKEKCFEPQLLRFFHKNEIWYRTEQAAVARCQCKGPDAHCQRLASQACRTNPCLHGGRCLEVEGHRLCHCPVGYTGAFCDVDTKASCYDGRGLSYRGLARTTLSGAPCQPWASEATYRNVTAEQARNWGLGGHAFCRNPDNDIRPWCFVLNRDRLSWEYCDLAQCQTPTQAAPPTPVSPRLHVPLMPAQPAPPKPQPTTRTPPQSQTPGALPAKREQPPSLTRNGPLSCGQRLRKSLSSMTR
Target sequence (P00748 373-615 limits assumed): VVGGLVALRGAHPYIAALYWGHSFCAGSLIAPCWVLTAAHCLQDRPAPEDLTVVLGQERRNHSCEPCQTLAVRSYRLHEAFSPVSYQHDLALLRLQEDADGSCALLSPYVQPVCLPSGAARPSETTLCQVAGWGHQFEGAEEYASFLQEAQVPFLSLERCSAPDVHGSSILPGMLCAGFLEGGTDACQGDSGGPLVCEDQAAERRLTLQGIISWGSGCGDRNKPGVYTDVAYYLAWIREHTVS
Calpain2 inh: inhibitors of pig calpain II, primary screen, biochemical, fluorogenic peptide substrate, 1536-well | hit rate 0.37% among 220,000 | purified calpain II, 30 min | AID 1236, 2008 | inhibition, % at 16 µM;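 active means inhibition above about 50%, limit read from the data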
thrombin 1536: human alpha-thrombin inhibitors, primary screen, counter-screen for coagulation protease inhibitor project, biochemical, 1536-well, fluorogenic AMC substrate. Boc-VPR-AMC fluorogenic substrate cleavage. inhibition, % at 5 µM. hit rate 0.26% among 220,000;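 active means inhibition at or above 40%; inactive means inhibition below 40%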
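Assay system: human alpha-thrombin enzyme. Reagent: Boc-VPR-AMC substrate, 15 µM final. Compound dosing: one concentration per compound, 5 µM, with 0.2% DMSO. Incubation: room-temperature reaction. Technique: AMC fluorescence, 355/460 nm. Measure: % inhibition relative to enzyme controls and enzyme-free blanks.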
FXIa inh: human FXIa protease inhibitors, primary screen, biochemical, 1536-well | inhibition, % at 5 µM | AID 798, 2007 | purified FXIa, Boc-Glu-Ala-Arg-AMC fluorogenic substrate | hit rate 0.14% among 220,000 | Coagulation factor XI (Homo sapiens), P03951;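 active means inhibition of at least 40%; inactive means inhibition below 40%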;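 further: fluorescence of freed AMC excited at 355 nm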
KLK5 inh: human KLK5 protease inhibitors, primary screen, biochemical, 1536-well; recombinant hK5, fluorogenic AMC substrate cleavage; inhibition, % at 5 µM; hit rate 0.59% among 210,000;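 active means inhibition of 40% or more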
A number is an active result; – = inactive; · = no result given. The list is not random: actives were taken first. Their share in the collection is about 1.4%.

SMILES	FXIIa inh	Calpain2 inh	thrombin 1536	FXIa inh	KLK5 inh
COc1ccc(COC(=O)Nc2cc3c(C(F)(F)F)nn(C)c3s2)cc1	–	62	–	–	–
O=C(N/N=C/c1ccc(Cl)c([N+](=O)[O-])c1)C1CC1	–	54.2	–	–	–
Cc1cc(=O)oc2cc(OCC(=O)OCC(=O)Nc3ccccc3C(C)C)ccc12	–	–	–	–	–
O=C(O)CC(NS(=O)(=O)c1c(F)cc(F)cc1Br)c1ccccc1Cl (configuration not stated)	–	–	–	–	–
O=C(CSc1nccc(=O)[nH]1)c1cc2ccccc2o1	–	–	–	–	46.4
O=C(Nc1nc(-c2ccccc2)cs1)c1cccs1	–	–	–	–	–
CCCc1ccc(OC(=O)c2cccs2)cc1	–	–	–	–	–
Cc1ccc(S(=O)(=O)Nc2cccnc2Oc2ccc(Cl)cc2)cc1	44	–	47	–	–
CCC(CO)n1c(SCc2cc(=O)oc3cc(C)ccc23)nc2ccccc2c1=O (configuration not stated)	42	–	–	–	–
COc1cccc(NC(=S)NCCC(c2ccccc2)c2ccccc2)c1	–	56	41	–	–
C/C(CC(=O)NCCCN1CCOCC1)=N\NC(=O)COc1ccc(C)cc1	–	–	–	–	47
Cc1ccc(NCC(=O)N/N=C/c2c[nH]c3ccccc23)cc1	–	70.0	–	–	–
Cc1ccc(CN2CCN(Cc3cnc(N(C)C)s3)CC2CCO)o1 (configuration not stated)	–	–	–	–	–
CCOC(=O)C1=C(N)OC2=C(C(=O)CC(C)(C)C2)C1c1ccc(CC)s1 (configuration not stated)	–	–	–	–	–
CCOC(=O)C(C)Sc1nc2c([nH]c3ccccc32)c(=O)n1C (configuration not stated)	–	–	–	–	–
O=C(c1cc(S(=O)(=O)N2CCOCC2)ccc1Cl)N1CCN(c2ccccn2)CC1	–	–	–	–	–
CCc1ccc(C2c3[nH]c4ccccc4c3CCN2C(=O)c2cc[n+]([O-])cc2)cc1 (configuration not stated)	–	–	–	–	50
CCc1cc(-c2[nH]ncc2-c2nc3ccccc3n2C)c(O)cc1O	–	–	–	75	–
CN(C(=O)c1ccc(S(=O)(=O)N2CCCC2)cc1)C1CCCCC1	–	–	–	–	–
Cc1c(NC(=S)/C=C2\N(C)c3ccccc3C2(C)C)c(=O)n(-c2ccccc2)n1C	–	–	–	–	67
Cc1ccc(NC2=NC3(CCCC3)N=C(N)N2)c(C)c1	·	–	–	–	–
O=C(NCc1cccs1)C1CCC(CNS(=O)(=O)c2cccc3nsnc23)CC1 (configuration not stated)	–	–	–	–	52
CCOC(=O)N1CCN(CC(O)COc2c(C)cccc2C)CC1 (configuration not stated)	–	–	–	–	–
CC(=O)/C(=N\Nc1cccc(Cl)c1)Sc1cccc2cccnc12	–	–	–	–	–
CC(C)c1ccc(/C=C/C2=NNC(=O)CC2)cc1	–	92	–	–	–
SMILES	FXIIa inh	Calpain2 inh	thrombin 1536	FXIa inh	KLK5 inh
COc1ccc(C(=O)N2c3cc4c(cc3C(C)=CC2(C)C)OCO4)cc1	–	52	–	–	–
CCCCN(C)C(=O)CS(=O)(=O)Cc1nc(-c2cccc(OC)c2)oc1C	–	–	–	–	44
CC(C)c1onc(C(=O)Nc2cccc(Cl)c2)c1[N+](=O)[O-]	–	84	–	–	–
CC(/C=C1\SC(=S)N(NC(=O)c2ccc(C)cc2)C1=O)=C\c1ccccc1	–	–	–	–	–
Cc1ccc(N/N=C(\C#N)C(=N)N2CCCCCC2)cc1	–	–	–	–	–
Cc1nc(SCC(=O)NC2CCCCC2)[nH]c(=O)c1C	–	–	–	–	–
O=c1c2ccccc2oc2nc3ccn(Cc4ccncc4)c(=O)c3cc12	–	–	–	–	–
CCOC(=O)c1cc(-c2ccc(OC)cc2OC)nn1-c1ccc(C(=O)O)cc1	–	–	–	–	–
CCn1c(SCC(=O)O)nnc1-c1ccccc1	–	–	–	–	–
COc1cc(Br)cc(CNc2ccc(F)c([N+](=O)[O-])c2)c1O	–	91	–	–	–
Cc1ccc(S(=O)(=O)NCC(=O)N2CCC(C)CC2)cc1	–	–	–	–	–
CCOc1ccc(-c2nnc(SCC(=O)Nc3ccc4c(c3)c3ccccc3n4CC)n2N)cc1	–	–	–	–	–
CCSc1nnc(N2C(=O)CC(c3ccsc3)C3=C2CC(C)(C)CC3=O)s1 (configuration not stated)	–	–	–	–	53
CCCn1c(SCc2nc3ccccc3s2)n[nH]c1=O	–	50	–	–	–
Cc1ccc(NC2=NC3(CCCCC3)N=C(N)N2)c(C)c1	–	–	–	45	–
CCOC(=O)Cn1c(=O)n(CC(=O)OCC)c2ccccc21	–	–	–	–	–
Cc1ccc(C(=O)Nc2cccnc2Oc2ccc(Cl)cc2)cc1	–	–	–	–	–
COc1cccc(NC(=O)CN2CCN(S(=O)(=O)c3ccc(C(C)C)cc3)CC2)c1	–	–	–	–	–
Cc1ccccc1NC(=O)Nc1ccccc1Br	–	–	47	–	–
CC(C)n1c(NCCc2ccccc2)nc2c1c(=O)n(C)c(=O)n2C	–	–	–	–	–
FC(F)(F)c1nnc2ccc(NCc3cccnc3)nn12	–	–	–	–	–
CSc1nnc(-c2cccc(NC(=S)NN)c2)o1	–	–	–	–	–
O=C(N[C@@H](Cc1ccccc1)C(=O)OCc1ccccc1)c1nc[nH]c1C(=O)N1CCN(c2ccccc2)CC1	–	51.4	–	–	–
CC(c1ccc(F)cc1)n1c(-c2cccs2)n[nH]c1=S (configuration not stated)	·	–	–	–	71
CN(c1ccccc1C(=O)N1CCCC1)S(C)(=O)=O	–	–	–	–	–
Cc1ccc(NC(=O)CSc2nsc(SCC(=O)Nc3ccc(C)cc3C)c2C#N)c(C)c1	–	51	–	–	–
Cc1c(N=C/C=C2\N(C)c3ccccc3C2(C)C)c(=O)n(-c2ccccc2)n1C	–	–	–	–	–
CCOc1ccc(Cl)cc1CSc1n[nH]c(C)n1	·	–	–	–	–
CCOC(=O)N1CCN(C(=O)CSCC(=O)Nc2nc(-c3ccc(Cl)s3)cs2)CC1	–	–	50	–	–
Cc1nc2ccc(-c3nc4ccccc4o3)cc2[nH]1	–	–	–	–	–

Source: PubChem (several laboratories)
